# Laboratory results published in PubChem BioAssay AID504383 (The Scripps Research Institute Molecular Screening Center, 2011).
# Hit rate of the full screen: of about 2,500 compounds, about 1,200 (48%) were called active. The set was probably picked from earlier hits. This is one part of the list. A number with no mark means an inactive call.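 How the source made its calls: active means mean activation above the low control average plus 3 SD, as set in the primary screen (cut at about 12% in these data); inactive means the rest.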
# Molecular target: Troponin I, cardiac muscle (Homo sapiens) + Troponin T, cardiac muscle (Homo sapiens) + Troponin C, slow skeletal and cardiac muscles (Homo sapiens) (UniProt P19429+P45379+P63316)
# Test: calcium sensitizers of cardiac thin filaments – biochemical, IANBD-TnC fluorescence, triplicate, confirmation (AID 504383);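 further: 0% = DMSO at 0.472 mM calcium and 100% = DMSO at 2.9 mM calcium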
# Settings: IANBD-labeled cardiac RTF, Ca2+ sensitivity fluorescence; at 7.2 µM; hits give high values; scaled from EC20 to saturating calcium; tested at EC20 calcium, 0.472 mM
# Method in brief: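 Material: labelled regulated thin filaments; Reagent: 0.472 mM calcium; Incubation: 15 min compound incubation with filaments at 25 °C; Detection: filament fluorescence intensity; Evaluation: fluorescence increase normalised to calcium controls; Benchmarks: low control EC20 calcium, high control EC100 calcium.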
row,Structure (SMILES),activation
1,Cc1cc(C)n(CC(O)COc2ccccc2)n1 (centres undefined),6.17%
2,Oc1c(N=NC(=S)Nc2ccccc2F)c2ccccc2n1Cc1ccc(F)cc1,3.17%
3,O=S(=O)(Nc1nc2ccccc2nc1NCCO)c1cccc(Cl)c1,233% (active)
4,O=C(CSc1nc2ccccc2s1)NNC(=S)Nc1ccccc1,482% (active)
5,CCO[C@@H]1OC(C(=O)O)=C[C@H](c2coc3ccccc3c2=O)[C@H]1CCCO,9.42%
6,COc1ccc(Cl)cc1NC(=O)CN(C)C(=O)COc1ccccc1F,4.03%
7,COc1cccc(C2C(C#N)=C(N)Oc3cc(C)oc(=O)c32)c1OC (centres undefined),23% (active)
8,CN(C)c1ccc(/C=C2\NC(=S)N(Cc3ccccc3)C2=O)cc1,217% (active)
9,Oc1[nH]c2ccc(Br)cc2c1N=Nc1ccc(F)cc1,22.7% (active)
10,COc1ccc2nc3ccccc3nc2c1NC(=O)c1ccc(Cl)cc1Cl,6.58%
11,CCOC(=O)c1ccc(N2C(=O)C3C(C2=O)C(C(=O)c2ccc(Cl)cc2)N2CCCC32)cc1 (centres undefined),12.8% (active)
12,S=C1NC2=C(CCCC2=C2SCCCS2)C(c2ccccc2)N1 (centres undefined),23.6% (active)
13,Cc1ccccc1Cn1cccc1/C=C1/C(=N)N2C=CSC2=NC1=O,14.6% (active)
14,O=C(NN=Cc1c(O)ccc2ccccc12)c1ccncc1,9.86%
15,COc1ccc(/C=C2\Oc3cc(OCC(=O)N4CCC[C@H]4C(=O)O)ccc3C2=O)c(OC)c1,17.4% (active)
16,O=C(c1cnc2ccccc2n1)N1CCN(c2ccc(C(F)(F)F)cn2)CC1,32.8% (active)
17,CCN(CC)c1ccc2cc(NC(=O)CCC(=O)O)c(=O)oc2c1,4.16%
18,CCCNC(=O)C12CCC(C)(C(=O)C1Br)C2(C)C (centres undefined),12.4% (active)
19,CCC(=O)N1CCN(c2nc(C)nc3sc(C)c(C)c23)CC1,4.34%
20,O=C(Nc1ccccc1N1CCOCC1)C1CCN(S(=O)(=O)c2ccccc2F)CC1,3.08%
21,Cn1cccc1/C=C1/SC(=S)N(CC(=O)O)C1=O,176% (active)
22,Cn1cc(/C=C/c2cc[n+](C)cc2)c2cc(F)ccc21,6.92%
23,CCOc1ccc(NC(=O)c2cccc(OC(=S)N3CCOCC3)c2)cc1,3.8%
24,CCOc1cc(C2C(C#N)=C(N)OC(C)=C2C(C)=O)cc(Br)c1O (centres undefined),213% (active)
25,CCCc1ccc(OCc2ccc(C(=O)NN)o2)c(OC)c1,7.64%

row,Structure (SMILES),activation
1,Cc1cccc(NC(=O)CSc2nnc(CSc3nc(C)cc(C)n3)n2Cc2ccco2)c1,8.24%
2,O=C(c1ccccc1)N1CCCCC1,8.78%
3,COc1cc(/C=C2/SC(=S)N(Cc3ccccc3)C2=O)cc(Cl)c1O,5470% (active)
4,O=C(NCC(=O)N(Cc1cccs1)C(C(=O)NC1CCCCC1)c1ccncc1)c1ccco1 (centres undefined),3.25%
5,O=C(/C=C/c1ccccc1)N/C(=C/c1ccccc1)C(=O)NCCCO,9.8%
6,Cc1cc(C)c(OCCOCCN2CCNCC2)c(C)c1,7.52%
7,CC(C)C[C@@H](CN=[N+]=[N-])N1CCN(C)CCC1=O,-0.6%
8,Cc1ccc(-n2nnnc2C(=Cc2ccc(N(C)C)cc2)c2nnnn2-c2ccc(C)cc2)cc1,14.4% (active)
9,Nc1ccc2c3c(cccc13)-c1ccccc1-2,10%
10,COCCn1c(=NC(=O)/C=C/c2ccccc2)sc2cc(NC(C)=O)ccc21,19.9% (active)
11,O=C(OCCN1CCCCC1)c1ccccc1Br,3.85%
12,COc1ccc(NC(=O)C2CC2)cc1OC1CCCC1,-0.05%
13,CCN(CC)c1ccc(/C=C2/C(=O)c3ccc(C(=O)O)cc3C2=O)cc1,21.9% (active)
14,C=CCOc1ccc(C2OC34CCCCC3C(C#N)(C#N)C2(C#N)C(=N)O4)cc1 (centres undefined),11.3%
15,C[C@H](O)C(=O)C1=Nc2c(nc(N)[nH]c2=O)NC1,-0.23%
16,C=CCn1cccc(C(=O)Nc2ccc(OC)c(Cl)c2)c1=O,7.57%
17,COc1ccc(C(=O)/C=C/c2cn(CC(O)CN3CCN(C)CC3)c3ccccc23)cc1OC (centres undefined),133% (active)
18,CN1C2CCC1/C(=C/c1cccn1C)C(=O)/C2=C\c1cccn1C,9.37%
19,CCOC(=O)c1c(NC(=O)c2ccno2)c2cc([N+](=O)[O-])ccc2n1C,4.78%
20,c1ccc2c(c1)CCCN2Cc1nnnn1CC1CCCO1 (centres undefined),7.11%
21,O=C1CCC[C@@H]2Cc3nc4ccc(O)cc4cc3[C@@H]3CCN1[C@H]23,3.13%
22,Cc1nnc(N2CCOCC2)c2nn(-c3cccc(Cl)c3)c(C)c12,4.95%
23,CCc1cc[n+](-c2nc([O-])sc2C=O)cc1,14.1% (active)
24,CC(=O)Nc1cc(C(=O)NCc2ccco2)ccc1Sc1ccc(F)cc1,69.2% (active)
